One data set has as its system NCI-H69. Briefly: In vitro cytotoxicity against human small cell lung cancer H69 cell lines. The class given is functional, cell-based. The method, boiled down:
(§1)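 MTT assay on suspension lines dispersed to single cells (L1210 RPMI/10% DHS; ADJ/PC6 DMEM/20% DHS plus hydrocortisone, insulin; H69 RPMI/10% FCS; Walker 256 DMEM/10% DHS), 1×10^3–8×10^3 cells/well. Continuous exposure 72–144 h, 37 °C; MTT 4–5 h, plates spun, formazan in DMSO, A540 vs untreated control. 3–6 replicate wells, each assay at least twice.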

The next data set relates to L1210. Briefly: In vitro cytotoxicity against L1210 murine lymphocytic leukemia cell lines. The class given is functional, cell-based. The settings on record: Mus musculus. An outline of the steps:
as §1

The subject of data set [1] is ADJ/PC6 plasmacytoma (Mus musculus). Briefly: In vitro cytotoxicity against PC6 murine plasmacytoma cell lines.
A short description of data set [2]: In vitro cytotoxicity against walker rat carcinoma 256 cell lines. It is filed as functional. The method, boiled down: as §1
Data set [3] can be described thus: Half-life was determined in water at 7.5 pH at 37 degree C. Conditions: pH 7.5. The class given is ADME. An outline of the steps:
(§2)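 Compound added from 50 mM DMSO stock to 10 mL of medium in polypropylene tubes, final 100 μM; tubes held in water baths at 37 °C or ambient (20–24 °C). Remaining parent measured by HPLC on C8 column, UV 225 nm; t1/2 from semilog plot of peak area versus time. Run on at least two occasions, variation 2–22%.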

A short description of data set [4]: Half-life was determined in water at 2.0 pH at 37 degree C. It is filed as ADME. Conditions: pH 2. The method, boiled down: as §2
Data set [5] is described as follows: In vitro cytotoxicity against GCT cell lines. The class given is functional, cell-based. The settings on record: Homo sapiens. The method, boiled down: (§3)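 MTT assay on GCT-27 and GCT-27/CisR (DMEM, 10% FCS, glutamine, hydrocortisone, insulin), trypsinized to single cells, 1×10^3–8×10^3 cells/well. Continuous drug exposure, 72–144 h at 37 °C, 8% CO2; MTT 4–5 h, formazan in DMSO, A540 (ref 690) as fraction of untreated control. 3–6 replicate wells per concentration, each assay at least twice.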

Data set [6] can be described thus: Aqueous solubility was determined. The class given is physicochemical.
Data set [7] in a line: In vitro cytotoxicity against GCT / cisR cell lines. It is filed as functional, cell-based. Conditions: Homo sapiens. The method, boiled down: as §3
Data set [8] can be described thus: Half-life was determined in water at 7.5 pH at room temperature. The class given is ADME. Conditions: pH 7.5. The method, boiled down: as §2
Data set [9] in a line: Half-life was determined in 0.9%sodium chloride at 5.2 pH at room temperature. It is filed as ADME. Conditions: 0.9% sodium chloride solution, pH 5.2. The method, boiled down:
as §2

The nature of data set [10]: Half-life was determined in 5%dextrose at 4.0 pH at room temperature. The settings on record: 5% dextrose solution, pH 4. It is filed as ADME. The method, boiled down:
as §2

Data set [11] can be described thus: Half-life was determined in water at 5.0 pH at 37 degree C. The class given is ADME. The settings on record: pH 5. An outline of the steps:
as §2

Data set [12] in a line: Half-life was determined in water at 5.0 pH at room temperature. It is filed as ADME. The settings on record: pH 5. An outline of the steps: as §2

Converted amounts (≈) assume the structure as drawn.

Turning to `CNc1nc(NCC(F)(F)F)nc(N(CO)CC(F)(F)F)n1`, the IC50 in the data set with NCI-H69 is 32.2 µM; with L1210, 112 µM; in [1], 71.4 µM; in data set [2] it was 27.5 µM.
Take `C#CCN(CO)c1nc(N(CO)CC#C)nc(N(CO)CC#C)n1`: the half-life in data set [3] was 7.5 h; in [4], 0.667 h. The IC50 stood at 53.9 µM in data set [5]; 13.1 µM with NCI-H69; 47.3 µM in data set [7]; 47.8 µM with L1210; 35.2 µM in [1]; 14.1 µM in data set [2]. In addition, the concentration in solution in data set [6] (solubility) came to 30 µg/mL (≈ 90.8 µM).
Turning to `OCN(CC(F)(F)F)c1nc(N(CO)CC(F)(F)F)nc(N(CO)CC(F)(F)F)n1`, the half-life in data set [8] came to 85 h; in data set [3], 11.5 h; in [4], 1 h; in data set [9] it was 95 h; in [10], 50 h. Also, the IC50 in the data set with NCI-H69 was 12.8 µM; in the data set with L1210 it was 55.1 µM; in data set [1], 29.5 µM; in data set [2], 12.2 µM. The amount in solution in [6] (solubility) came to 30 µg/mL (≈ 64.9 µM).
As for `OCN(CC(F)(F)F)c1nc(NCC(F)(F)F)nc(NCC(F)(F)F)n1`, the IC50 was found to be 42.3 µM in the data set with NCI-H69, 83.2 µM with L1210, 77.6 µM in data set [1] and 22.5 µM in data set [2].
With `N#CCN(CO)c1nc(N(CO)CC#N)nc(N(CO)CC#N)n1`, the half-life in [11] was determined as 16 h; in [8], 75.2 h; in data set [3], 4.58 h; in data set [4] it was 5.83 h; in [12] it was 102 h; in [9], 135 h. For the same molecule, the half-life in data set [10] was 180 h. The IC50 is 11.8 µM in the data set on NCI-H69, 32.4 µM in the data set with L1210, 19.4 µM in [1] and 7.5 µM in data set [2]. In [6], the solubility stood at 1000 µg/mL (≈ 3000 µM).
In the case of `OCOCN(CC(F)(F)F)c1nc(N(CO)CC(F)(F)F)nc(N(CO)CC(F)(F)F)n1`, the IC50 was determined as 25.8 µM in data set [5], 13.4 µM in the data set on NCI-H69, 23.7 µM in data set [7] and 29.8 µM in data set [1].
For the molecule `CN(CO)c1nc(N(C)CO)nc(N(C)CO)n1` [TRIMELAMOL], the half-life in data set [11] amounted to 3.33 h; in data set [3], 2 h; in data set [12] it was 13.7 h; in [9], 4.58 h; in [10], 5.83 h. The IC50 in data set [5] worked out at 24.3 µM; in the data set on NCI-H69, 8.5 µM; in [7] it was 30.9 µM; with L1210, 33.4 µM; in data set [1] it was 12.9 µM; in data set [2], 9.4 µM. For the same molecule, the solubility in data set [6] worked out at 4500 µg/mL (≈ 17400 µM).

These data come from ChEMBL document CHEMBL1126570, “Synthesis and cytotoxicity of potential tumor-inhibitory analogues of trimelamol (2,4,6-tris[(hydroxymethyl)methylamino]-1,3,5-triazine) having electron-withdrawing groups in place of methyl” (J Med Chem, 1993).
